Reference: the RNAGym collection of RNA variant scans (doi:10.1126/science.aae0568)
This sample holds only a part of the variants without activity.

B1: tRNA (parent)
chain: GUUCCGUUGGCGUAAUGGUAACGCGUCUCCCUCCUAAGGAGAAGACUGCGGGUUCGAGUCCCGUACGGAACG

Variants of: B1
Experiment: yeast fitness relative to wild type (ratio to wild type); higher = fitter; tRNA-Arg(CCU), competitive growth, 37 C, YPD
Procedure, shortened: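 Gene amplicons from the start population and from each of six end populations were read by 100-nucleotide paired-end sequencing. Those end populations came from pooled Saccharomyces cerevisiae strains carrying tRNA-Arg(CCU) gene variants at the native locus, competed in YPD at 37°C for 24 hours. Fitness relative to wild type was worked out from changes in genotype frequencies. Genotypes needed ≥ 100 starting reads, and estimates < 0.5 were set to 0.5.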
In the case of A14C C27G C60A A65U, the yeast fitness is reported as ≤ 0.5.
In the case of A14C C27G C61U A70G, the yeast fitness is reported as 0.538.
In the case of A14C C27G U28G, the yeast fitness is reported as ≤ 0.5.
For A14C C27G U35C C46G A65G, the yeast fitness was ≤ 0.5.
In the case of A14C C27U A43C, the yeast fitness is reported as ≤ 0.5.
In the case of A14C C27U A43U, the yeast fitness is reported as ≤ 0.5.
In the case of A14C C27U C31U C33A C55U, the yeast fitness is reported as ≤ 0.5.
With A14C C27U C46U G52C the yeast fitness was ≤ 0.5.
For A14C C27U U47C C60G, the yeast fitness was 0.641.
Variant A14C C29A has a yeast fitness of 0.596.
In the case of A14C C29A G48A G50A, the yeast fitness is reported as ≤ 0.5.
Work on A14C C29A G50A yielded a yeast fitness of 0.576.
For A14C C29G C30A C62A A69C, the yeast fitness was ≤ 0.5.
In the case of A14C C29U C46A, the yeast fitness is reported as ≤ 0.5.
In the case of A14C C29U G39C U54C, the yeast fitness is reported as 0.678.
For A14C C29U G52A C55G, the yeast fitness was ≤ 0.5.
For A14C C30A A36G C62U G63A, the yeast fitness was ≤ 0.5.
In the case of A14C C30A A40U, the yeast fitness is reported as ≤ 0.5.
For A14C C30A C33G C46U, the yeast fitness was ≤ 0.5.
For A14C C30G A37G A45G G50A U59C G67C, the yeast fitness was ≤ 0.5.
For A14C C30G C46U G48A U54G, the yeast fitness was ≤ 0.5.
In the case of A14C C30G G68U, the yeast fitness is reported as 0.567.
For A14C C30U G41C, the yeast fitness was 0.589.
With A14C C30U G50C C66U the yeast fitness was ≤ 0.5.
With A14C C30U G68C the yeast fitness was ≤ 0.5.
Variant A14C C31A has a yeast fitness of 0.669.
With A14C C31G the yeast fitness was 0.502.
In the case of A14C C31G A37U G39C A42C, the yeast fitness is reported as ≤ 0.5.
In the case of A14C C31G C62A G67U, the yeast fitness is reported as ≤ 0.5.
A14C C31U A36U A69C gave a yeast fitness of 0.624.
For A14C C31U A40G, the yeast fitness was ≤ 0.5.
A14C C31U A40U A57G showed a yeast fitness of 0.53.
Variant A14C C31U A70G has a yeast fitness of 0.612.
In the case of A14C C31U G50A C55G C62A, the yeast fitness is reported as ≤ 0.5.
A14C C31U G58A C62U gave a yeast fitness of 0.609.
In the case of A14C C33A A37U C62G, the yeast fitness is reported as ≤ 0.5.
With A14C C33G the yeast fitness was 0.726.
In the case of A14C C33G G44C U54G G58C, the yeast fitness is reported as ≤ 0.5.
In the case of A14C C34A A37G C62U, the yeast fitness is reported as ≤ 0.5.
With A14C C34A G38C the yeast fitness was ≤ 0.5.
A14C C34G gave a yeast fitness of 0.577.
In the case of A14C C34U, the yeast fitness is reported as ≤ 0.5.
With A14C C34U A37G A69C the yeast fitness was ≤ 0.5.
For A14C C34U G39C A70U, the yeast fitness was ≤ 0.5.
In the case of A14C C34U G39C G63A, the yeast fitness is reported as ≤ 0.5.
With A14C C46A U47G the yeast fitness was ≤ 0.5.
With A14C C46G the yeast fitness was 0.953.
With A14C C46U G50C C61A A70C the yeast fitness was ≤ 0.5.
For A14C C46U U53A, the yeast fitness was ≤ 0.5.
With A14C C49A the yeast fitness was 0.562.
A14C C49G gave a yeast fitness of 0.542.
With A14C C49G A69C the yeast fitness was ≤ 0.5.
In the case of A14C C49G G63A, the yeast fitness is reported as 0.593.
Work on A14C C49G G63C yielded a yeast fitness of 0.592.
For A14C C49G U54C G63A, the yeast fitness was ≤ 0.5.
For A14C C55A A69C, the yeast fitness was ≤ 0.5.
In the case of A14C C55A G58A, the yeast fitness is reported as 0.55.
Work on A14C C55U C61G C62G yielded a yeast fitness of 0.571.
Variant A14C C60A has a yeast fitness of 0.589.
In the case of A14C C60A A65U, the yeast fitness is reported as ≤ 0.5.
With A14C C60A A70U the yeast fitness was ≤ 0.5.
With A14C C60U C62U U64A the yeast fitness was ≤ 0.5.
Work on A14C C61A yielded a yeast fitness of 0.604.
A14C C61U showed a yeast fitness of 0.626.
For A14C C61U A65C, the yeast fitness was ≤ 0.5.
For A14C C61U A70C, the yeast fitness was ≤ 0.5.
A14C C62A showed a yeast fitness of 0.65.
A14C C62G A70G showed a yeast fitness of 0.632.
With A14C C62U A69C the yeast fitness was ≤ 0.5.
In the case of A14C C66A, the yeast fitness is reported as 0.722.
With A14C C66G the yeast fitness was 0.558.
With A14C C66G G68C the yeast fitness was ≤ 0.5.
With A14C C66U the yeast fitness was 0.657.
In the case of A14C G17A G48C C55U G63U, the yeast fitness is reported as ≤ 0.5.
For A14C G17C A21G U32A C34U, the yeast fitness was ≤ 0.5.
For A14C G17C C27U U47G, the yeast fitness was ≤ 0.5.
With A14C G17C U26A G41C G44U the yeast fitness was ≤ 0.5.
With A14C G17U C22U C34U the yeast fitness was ≤ 0.5.
With A14C G17U C27U the yeast fitness was 0.647.
Variant A14C G18A has a yeast fitness of 0.59.
In the case of A14C G18A A42G G44A C66G, the yeast fitness is reported as ≤ 0.5.
In the case of A14C G18A C22G A57U, the yeast fitness is reported as ≤ 0.5.
With A14C G18A C29G A42C the yeast fitness was ≤ 0.5.
With A14C G18A C30U C49A the yeast fitness was ≤ 0.5.
For A14C G18A C31G C33U A37C A65U, the yeast fitness was ≤ 0.5.
With A14C G18A G44A C66G the yeast fitness was 0.56.
In the case of A14C G18A G44A U59C C66G, the yeast fitness is reported as ≤ 0.5.
For A14C G18A G48A, the yeast fitness was ≤ 0.5.
In the case of A14C G18A G50A G63C, the yeast fitness is reported as ≤ 0.5.
A14C G18C G41C showed a yeast fitness of 0.662.
With A14C G23A C29U U35C C55G the yeast fitness was 0.627.
For A14C G23A C34A C49G, the yeast fitness was ≤ 0.5.
In the case of A14C G23C A36U A70U, the yeast fitness is reported as ≤ 0.5.
In the case of A14C G25A A36C G44A, the yeast fitness is reported as 0.571.
In the case of A14C G25A C29G A45U C62A A70C, the yeast fitness is reported as ≤ 0.5.
For A14C G25A C33G A36U A45G G52C A70C, the yeast fitness was 0.556.
For A14C G25A C66U, the yeast fitness was 0.541.
In the case of A14C G25C A45G G48A, the yeast fitness is reported as 0.534.
For A14C G25C C27G C34U U35A G38A A70G, the yeast fitness was ≤ 0.5.
In the case of A14C G25C C27G C34U U35A G38A G56A U59G, the yeast fitness is reported as ≤ 0.5.
For A14C G25C C27G C34U U35A G38A U59A, the yeast fitness was ≤ 0.5.
For A14C G25C C62U, the yeast fitness was ≤ 0.5.
In the case of A14C G25C G48A A69U, the yeast fitness is reported as 0.553.
In the case of A14C G25C G48A G50A, the yeast fitness is reported as ≤ 0.5.
For A14C G25C U32A A43C G63A A69C, the yeast fitness was ≤ 0.5.
A14C G25C U47A gave a yeast fitness of 0.608.
In the case of A14C G25C U47A C49U G63C, the yeast fitness is reported as 0.561.
A14C G39C showed a yeast fitness of 0.575.
Variant A14C G41A has a yeast fitness of 0.553.
In the case of A14C G41A A43C, the yeast fitness is reported as ≤ 0.5.
In the case of A14C G44A C66U, the yeast fitness is reported as ≤ 0.5.
In the case of A14C G48A G58A, the yeast fitness is reported as 1.04.
Variant A14C G50A has a yeast fitness of 0.612.
A14C G50A G63C gave a yeast fitness of 0.522.
In the case of A14C G50U, the yeast fitness is reported as 0.708.
A14C G51A gave a yeast fitness of 0.714.
For A14C G51A A69U A70G, the yeast fitness was ≤ 0.5.
With A14C G52C C55G the yeast fitness was 0.546.
For A14C G56A, the yeast fitness was 0.762.
In the case of A14C G56A A69C, the yeast fitness is reported as 0.578.
In the case of A14C G58A C61A C62G, the yeast fitness is reported as ≤ 0.5.
With A14C G58C G67A the yeast fitness was ≤ 0.5.
With A14C G58C G68C the yeast fitness was ≤ 0.5.
Variant A14C G63A has a yeast fitness of 0.803.
Work on A14C G63C yielded a yeast fitness of 0.535.
In the case of A14C G67U, the yeast fitness is reported as 0.678.
A14C G68A showed a yeast fitness of 0.712.
In the case of A14C U16A, the yeast fitness is reported as 0.597.
In the case of A14C U16A C24U U53C C60G, the yeast fitness is reported as ≤ 0.5.
Work on A14C U16A C27G C55U yielded a yeast fitness of 0.539.
With A14C U16A G41C G63C A65U the yeast fitness was 0.586.
In the case of A14C U16C, the yeast fitness is reported as 0.724.
In the case of A14C U16C A37G A40U G51C A69C, the yeast fitness is reported as ≤ 0.5.
With A14C U16C A40U G51C A69C the yeast fitness was 0.639.
With A14C U16C A69U the yeast fitness was ≤ 0.5.
In the case of A14C U16C C55U A70G, the yeast fitness is reported as ≤ 0.5.
A14C U16G showed a yeast fitness of 0.609.
A14C U19A A20C G51A U59C showed a yeast fitness of 0.645.
For A14C U19A A21C C34U G39A, the yeast fitness was 0.62.
With A14C U19A A45C A65G the yeast fitness was ≤ 0.5.
For A14C U19A A45U, the yeast fitness was ≤ 0.5.
With A14C U19A C22U A45C the yeast fitness was ≤ 0.5.
In the case of A14C U19A C49U C62G G63A, the yeast fitness is reported as ≤ 0.5.
In the case of A14C U19A G39C, the yeast fitness is reported as ≤ 0.5.
In the case of A14C U19C A20G G58A, the yeast fitness is reported as ≤ 0.5.
In the case of A14C U19C A43C G44C G48A U59A C62U U64A, the yeast fitness is reported as ≤ 0.5.
In the case of A14C U19C A43C G44C G48A U59A U64C C66U, the yeast fitness is reported as ≤ 0.5.
For A14C U19C C27A G41C A42U C66U, the yeast fitness was 0.582.
For A14C U19C C34U, the yeast fitness was ≤ 0.5.
A14C U19C C66U showed a yeast fitness of 0.722.
For A14C U19G C31G C33U A42G U64C A65G, the yeast fitness was ≤ 0.5.
For A14C U19G U32A, the yeast fitness was ≤ 0.5.
In the case of A14C U26A C29U C49U, the yeast fitness is reported as ≤ 0.5.
For A14C U26A C34A G44A G67C, the yeast fitness was ≤ 0.5.
For A14C U26A C34U C55G G68A, the yeast fitness was ≤ 0.5.
For A14C U26A C34U G50U C55G, the yeast fitness was ≤ 0.5.
In the case of A14C U26C A36G, the yeast fitness is reported as ≤ 0.5.
With A14C U26C C29U A43G the yeast fitness was 0.59.
In the case of A14C U26G C29A A42C, the yeast fitness is reported as ≤ 0.5.
For A14C U28A, the yeast fitness was 0.618.
With A14C U28A A42U the yeast fitness was ≤ 0.5.
In the case of A14C U28A G44A C55A, the yeast fitness is reported as ≤ 0.5.
For A14C U28A U54A C61G A69C, the yeast fitness was ≤ 0.5.
For A14C U28G C55G G68C, the yeast fitness was ≤ 0.5.
In the case of A14C U32G, the yeast fitness is reported as 0.752.
With A14C U32G C34G A43U G58C G67U the yeast fitness was ≤ 0.5.
In the case of A14C U32G G39C, the yeast fitness is reported as ≤ 0.5.
